Calls of active or inactive are those of the source. The calls are words filed in the database; no cut-off is given here. Peptide text beside a SMILES is read from it. * marks the point of attachment. Cbz = O=C(OCc1ccccc1)*
Legend:
[1] = biological target: T1, Nuclear factor erythroid 2-related factor 2 (Homo sapiens) (UniProt Q16236); assay: Activation of NRF2 transcription in human HepG2C8 cells at 10 uM after 6 hrs by luciferase reporter gene assay relative to control; type: cell-based
T1 sequence (whole entry): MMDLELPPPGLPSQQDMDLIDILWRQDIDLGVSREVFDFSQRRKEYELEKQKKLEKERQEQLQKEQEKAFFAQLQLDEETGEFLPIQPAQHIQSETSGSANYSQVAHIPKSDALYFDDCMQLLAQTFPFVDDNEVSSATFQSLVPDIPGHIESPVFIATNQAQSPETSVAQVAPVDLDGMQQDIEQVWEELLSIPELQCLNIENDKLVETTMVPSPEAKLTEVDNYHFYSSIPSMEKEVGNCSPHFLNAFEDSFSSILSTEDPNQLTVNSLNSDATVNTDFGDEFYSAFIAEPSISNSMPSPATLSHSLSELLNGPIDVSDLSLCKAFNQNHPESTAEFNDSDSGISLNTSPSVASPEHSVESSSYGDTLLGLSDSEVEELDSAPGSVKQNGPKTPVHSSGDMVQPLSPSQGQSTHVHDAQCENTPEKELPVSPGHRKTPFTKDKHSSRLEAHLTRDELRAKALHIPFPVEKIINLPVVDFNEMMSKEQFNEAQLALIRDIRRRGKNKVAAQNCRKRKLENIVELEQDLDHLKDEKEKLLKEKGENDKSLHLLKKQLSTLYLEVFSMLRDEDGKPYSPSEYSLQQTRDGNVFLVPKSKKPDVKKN
In short: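 Luciferase reporter in HepG2C8 cells, which are HepG2 stably transfected with an Nrf2 luciferase reporter and grown in MEM. Screened at 10 μM, with dose-response over 2.5−40 μM. Activity expressed as fold of control. tBHQ positive control.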

Influenza A virus = assay: Antiviral activity against Influenza A virus A/WSN/33(H1N1) infected in MDCK cells at 100 uM preincubated with virus for 15 mins followed by cells addition measured at 36 hrs post infection; type: functional, A/WSN/1933(H1N1)
In short: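 MDCK canine kidney cells grown in DMEM and infected with influenza A/WSN/33 (H1N1). Compounds screened at 100 μM. Oseltamivir phosphate served as the positive control.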

[2] = biological target: T2, Tyrosine-protein phosphatase non-receptor type 1 (Homo sapiens) (UniProt P18031); assay: Inhibition of recombinant human PTP1B assessed as hydrolysis of p-nitrophenyl phosphate at 25 uM after 30 mins relative to control
T2 sequence (whole entry): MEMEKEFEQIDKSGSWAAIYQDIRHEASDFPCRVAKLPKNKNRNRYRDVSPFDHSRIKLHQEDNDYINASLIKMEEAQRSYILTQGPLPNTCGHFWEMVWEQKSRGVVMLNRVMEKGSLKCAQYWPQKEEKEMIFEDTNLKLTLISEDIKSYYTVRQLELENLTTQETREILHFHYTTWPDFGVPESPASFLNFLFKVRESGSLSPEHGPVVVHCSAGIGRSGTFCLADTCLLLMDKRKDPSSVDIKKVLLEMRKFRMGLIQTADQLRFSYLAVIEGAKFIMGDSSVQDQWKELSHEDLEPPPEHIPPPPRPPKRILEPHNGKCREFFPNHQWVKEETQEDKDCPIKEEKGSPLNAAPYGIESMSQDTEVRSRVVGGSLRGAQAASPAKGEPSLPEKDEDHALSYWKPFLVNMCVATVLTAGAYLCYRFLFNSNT

[3] = (§1) Inhibition of NFkappaB transcription in human SW480 cells at by luciferase reporter gene assay; type: cell-based
In short: (§2)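 SW480 cells (RPMI1640) stably transfected with an NF-κB luciferase reporter. […] MG132 positive control.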

SW480 [4] = assay: as §1; type: cell-based; in short: as §2
SW480 [5] = assay: Inhibition of NFkappaB transcription in human SW480 cells at 10 uM by luciferase reporter gene assay; type: cell-based; in short: as §2
RAW264.7 = assay: Antiinflammatory activity in mouse RAW264.7 cells assessed as inhibition of LPS-induced nitric oxide production at 10 uM after 24 hrs by Griess assay; type: functional
In short: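 RAW264.7 cells plated at 1.2 × 10^5/well in RPMI1640 and co-treated with compound and 1 μg/mL LPS for 24 h. Nitrite in medium read with Griess reagent (sulfanilamide/naphthylethylenediamine, phosphoric acid) after 15 min at 37 °C, absorbance 540 nm. […] Curcumin positive control.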

[6] = biological target: T3, Tyrosinase (Homo sapiens) (UniProt P14679); assay: Inhibition of tyrosinase (unknown origin) using L-tyrosine as substrate assessed as oxidation of L-tyrosine at 20 uM after 15 mins
T3 sequence (whole entry): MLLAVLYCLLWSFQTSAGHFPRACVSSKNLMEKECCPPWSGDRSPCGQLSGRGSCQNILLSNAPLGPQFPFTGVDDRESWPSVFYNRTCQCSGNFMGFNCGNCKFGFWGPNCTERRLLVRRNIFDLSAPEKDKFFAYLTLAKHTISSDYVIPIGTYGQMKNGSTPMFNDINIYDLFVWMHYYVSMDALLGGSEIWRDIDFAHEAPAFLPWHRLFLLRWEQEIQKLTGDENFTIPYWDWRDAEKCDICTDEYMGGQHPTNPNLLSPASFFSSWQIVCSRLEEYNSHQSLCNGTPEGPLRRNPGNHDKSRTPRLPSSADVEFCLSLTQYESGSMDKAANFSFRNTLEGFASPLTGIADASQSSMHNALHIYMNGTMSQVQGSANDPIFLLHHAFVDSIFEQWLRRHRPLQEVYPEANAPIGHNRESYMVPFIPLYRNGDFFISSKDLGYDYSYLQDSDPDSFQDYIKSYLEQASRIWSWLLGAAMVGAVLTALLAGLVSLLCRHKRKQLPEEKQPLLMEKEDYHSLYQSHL
In short: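 Tyrosinase at 333 U/mL (stock) in 45 mM sodium phosphate, pH 6.6, with 2 mM L-tyrosine (stock). Incubated 37 °C for 15 min; oxidation read at 492 nm. Screened at 20 μM; dose-response for IC50. Glyasperin C positive control.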

MCF7 = assay: Cytotoxicity against human MCF7 cells assessed as reduction in cell viability after 24 hrs by MTS assay; type: functional, cell-based; details: MCF7, 24 h
In short: (§3)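 Cells seeded at 5 × 10^3/well and cultured overnight, then exposed to compounds for 24 h. Viability read by MTS. Media: SW480 in RPMI1640, A549 in DMEM, MCF7 in MEM. […] Irinotecan positive control.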

HepG2 = assay: Cytotoxicity against human HepG2 cells assessed as reduction in cell viability after 24 hrs by MTS assay; type: functional, cell-based; details: HepG2, 24 h; in short: as §3
SW480 [7] = assay: Cytotoxicity against human SW480 cells assessed as reduction in cell viability after 24 hrs by MTS assay; type: functional, cell-based; details: SW480, 24 h; in short: as §3
A549 = assay: Cytotoxicity against human A549 cells assessed as reduction in cell viability after 24 hrs by MTS assay; type: functional, cell-based; details: A549, 24 h; in short: as §3

## COc1cc2c(c3oc(=O)c4c5ccc(O)cc5oc4c13)C(C)(C)C(C)O2 (stereo unspecified)
[1]
  fold change (FC): 0.88

## COc1c(CC=C(C)C)c(O)cc2oc(=O)c(-c3ccc(O)cc3O)cc12
[1]
  fold change (FC): 1.72

## CC(C)=CCc1c(O)ccc(-c2coc3c(CC=C(C)C)c(O)cc(O)c3c2=O)c1O
Influenza A virus
  Activity: >30%
[2]
  inhibition: > 95%

## COc1cc2c(c3oc(=O)c(-c4ccc(O)cc4O)cc13)C(C)(C)C(CO)O2 (stereo unspecified)
[1]
  fold change (FC): 0.88

## COc1cc(O)cc2c1[C@@H]1Oc3c(ccc4c3C=CC(C)(C)O4)[C@@H]1CO2
[3]
  IC50: 25.8 µM
SW480 [4]
  inhibition: Dose-dependent effect
SW480 [5]
  inhibition: > 30%

## COc1cc2oc(-c3ccc(O)cc3O)cc2c(OC)c1CC=C(C)C
Influenza A virus
  Activity: >30%
[2]
  inhibition: > 90%
RAW264.7
  inhibition: inactive

## O=C(/C=C/c1ccc(O)cc1)c1ccc(O)cc1O
[6]
  inhibition: Active
[1]
  fold change (FC): 5.88

## CC(C)C[C@@H](C=O)NC(=O)[C@H](CC(C)C)NC(=O)[C@H](CC(C)C)NC(=O)OCc1ccccc1 [MG-132] (Cbz-Leu-Leu-Leu-aldehyde)
[3]
  IC50: 29.5 µM
SW480 [4]
  inhibition: Dose-dependent effect
SW480 [5]
  inhibition: 23%

## COc1cc2c(c(OC)c1CC=C(C)C)C1c3ccc(O)cc3OC1(O)CO2 (stereo unspecified)
[3]
  IC50: 24.6 µM
SW480 [4]
  inhibition: Dose-dependent effect
SW480 [5]
  inhibition: > 30%

## COc1cc2c(c3oc(=O)c(-c4ccc(O)cc4O)cc13)C(C)(C)C(C)O2 (stereo unspecified)
[1]
  fold change (FC): 0.88

## CC1(C)[C@@H](O)CC[C@]2(C)[C@H]3C(=O)C=C4[C@H]5C[C@@](C)(C(=O)O)CC[C@]5(C)CC[C@@]4(C)[C@]3(C)CC[C@@H]12
Influenza A virus
  Activity: 58%
[2]
  inhibition: 81%

## O=C1C[C@@H](c2ccc(O)cc2)Oc2cc(O)ccc21
[2]
  inhibition: inactive

## COc1c2c(cc3oc(=O)c(-c4ccc(O)cc4O)cc13)OC(C)(C)CC2
[1]
  fold change (FC): 3.49

## CC(C)=CCc1c(O)c(CC=C(C)C)c2occ(-c3ccc(O)cc3)c(=O)c2c1O
Influenza A virus
  Activity: >30%
[2]
  inhibition: > 95%

## CC(C)=CCc1cc2c(=O)cc(-c3ccc(O)cc3)oc2cc1O
[2]
  inhibition: Active

## CC(C)=CCc1c(O)cc2occ(-c3ccc(O)c(O)c3)c(=O)c2c1O
MCF7
  IC50: 7 µM
HepG2
  IC50: 6 µM
SW480 [7]
  IC50: 12 µM
A549
  IC50: 20.3 µM

## COc1c(-c2ccc(O)cc2)oc2cc(O)c(CC=C(C)C)c(O)c2c1=O
MCF7
  IC50: 7.3 µM
[2]
  inhibition: 52%
HepG2
  IC50: 10.8 µM
SW480 [7]
  IC50: 16.1 µM
A549
  IC50: 23.1 µM

Source: ChEMBL document CHEMBL3808312, “Bioactive Constituents of Glycyrrhiza uralensis (Licorice): Discovery of the Effective Components of a Traditional Herbal Medicine” (J Nat Prod, 2016)
